UPR XBP1 act = activators of adaptive XBP1 UPR arm, primary screen, cell-based, CHO-XBP1 luciferase reporter, luminescence, uHTS; IRE1-XBP1 UPR activation; percent of tunicamycin response, DMSO as zero; activation, % at 20 µM; actives 0.33% (n = 330,000);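 active means versus positive control, 20 µM dose yields 30% or more activation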;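 further: 100% = tunicamycin at 10 µg/mL and 0% = DMSO only wells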
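assay system = CHO-XBP1 luciferase reporter cells | amount = 1000 cells/well | buffer or medium = F12 plus 10% FBS | compound dosing = single point, 20 µM final compound, 1% DMSO | incubation = 16-18 h cell attachment at 37 °C, then 6 h compound exposure | detection = Steady-Glo luminescence read | controls = tunicamycin 10 µg/mL and vehicle-only wells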
CHOP UPR activ = activators of apoptotic CHOP UPR arm, primary screen, cell-based, CHO-CHOP luciferase reporter, luminescence, uHTS; activation, % at 10 µM; actives 0.34% (n = 330,000); UPR activation; percent of tunicamycin response over DMSO baseline;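 active means at 10 µM dose, activation of 40% or more, normalized to positive control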;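 further: 100% = tunicamycin at 10 µg/mL and 0% = DMSO alone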
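Evaluation: % reporter activation, DMSO baseline versus tunicamycin full activation; System: CHO-CHOP luciferase reporter cell line; Input: 500 cells/well; Incubation: 6 h compound treatment, 37 °C; Measured by: Steady-Glo luciferase luminescence; Dosing: one dose, 10 µM in 0.5% DMSO; Buffer or medium: F12 medium, 10% FBS; Benchmarks: positive tunicamycin 10 µg/mL, negative DMSO alone.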
CHOP inhibitor = inhibitors of CHOP promoter induction, primary screen, cell-based, unfolded protein response, luciferase reporter | AID 2732, 2010 | actives 3.8% (n = 220,000) | CHO-K1 CHOP-promoter luciferase, tunicamycin-induced, 15-18 h | inhibition, % at 10 µM;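 active means compounds that reduced the stress-induced luciferase reporter signal by more than about 70% of percent inhibition, limit read from the data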;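 further: 0% = tunicamycin plus vehicle and 100% = wells without tunicamycin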
Hep lipid drop = inhibitors of hepatocyte lipid droplet formation, primary screen, imaging, high-throughput imaging, BODIPY stain; AML12 mouse hepatocytes, oleate lipid droplets; inhibition, % at 6.5 µM; actives 0.4% (n = 240,000);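 active means lipid droplet intensity inhibited by at least 50%, with more than 500 cells counted; inconclusive means wells with under 300 cells, treated as cytotoxic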
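Test system: AML12 mouse liver cells; schedule: overnight exposure; technique: high-content imaging of BODIPY-stained droplets and DAPI nuclei; read-out: % inhibition of corrected integrated BODIPY droplet signal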
ANO1 block = TMEM16A chloride channel inhibitors, primary screen, cell-based, HTS; HEK293 TMEM16A/YFP iodide influx fluorescence, ionomycin; actives 1.2% (n = 310,000); AID 588511, 2011; normalized B-score (activity score, 25-100; higher = stronger inhibition) at 10 µM;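 active means ratio plate-corrected score three or more library SD toward inhibition, starting fluorescence score within five deviations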;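 further: score derived from kinetic fluorescence span divided by baseline fluorescence per well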
Target sequence (Q8BHY3 whole entry, looked up): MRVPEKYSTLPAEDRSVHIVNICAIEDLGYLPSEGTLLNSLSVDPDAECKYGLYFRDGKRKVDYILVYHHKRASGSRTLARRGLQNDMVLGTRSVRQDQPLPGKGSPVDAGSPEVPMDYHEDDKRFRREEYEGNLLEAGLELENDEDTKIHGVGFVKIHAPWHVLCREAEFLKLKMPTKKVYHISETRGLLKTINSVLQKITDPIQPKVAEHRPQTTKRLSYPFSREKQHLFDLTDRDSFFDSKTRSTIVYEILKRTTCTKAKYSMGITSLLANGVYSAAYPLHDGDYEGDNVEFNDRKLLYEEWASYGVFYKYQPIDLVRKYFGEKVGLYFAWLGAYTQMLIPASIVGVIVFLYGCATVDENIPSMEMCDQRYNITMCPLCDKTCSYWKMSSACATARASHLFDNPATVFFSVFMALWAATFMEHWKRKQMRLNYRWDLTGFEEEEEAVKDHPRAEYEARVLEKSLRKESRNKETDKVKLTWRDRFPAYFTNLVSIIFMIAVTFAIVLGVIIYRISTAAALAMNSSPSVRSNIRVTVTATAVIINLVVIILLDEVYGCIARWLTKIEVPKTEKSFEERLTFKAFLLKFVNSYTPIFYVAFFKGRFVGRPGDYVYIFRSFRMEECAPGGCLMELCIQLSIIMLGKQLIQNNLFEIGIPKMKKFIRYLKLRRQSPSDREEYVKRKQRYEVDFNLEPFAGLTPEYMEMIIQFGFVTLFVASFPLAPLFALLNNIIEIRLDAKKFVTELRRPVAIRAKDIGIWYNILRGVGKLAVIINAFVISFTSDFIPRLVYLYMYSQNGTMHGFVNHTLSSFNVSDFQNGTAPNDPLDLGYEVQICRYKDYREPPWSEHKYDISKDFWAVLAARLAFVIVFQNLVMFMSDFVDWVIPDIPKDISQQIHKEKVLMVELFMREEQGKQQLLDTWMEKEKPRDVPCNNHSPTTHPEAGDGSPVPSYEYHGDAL
ANO1 activ = TMEM16A chloride channel activators or potentiators, primary screen, cell-based, HTS; HEK293 TMEM16A/YFP-H148Q/I152L, iodide quench fluorescence; active compounds read low; B-score at 10 µM; actives 0.3% (n = 340,000); AID 623877, 2012;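 active means fluorescence-ratio B-score plate-corrected deviation score at least 3 library SD below zero, with starting fluorescence score within 5 deviations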;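 further: channel opened by trigger with iodide after compound preincubation; score built on the fluorescence ratio of max minus min over baseline; more negative score means more quench and so TMEM16A activation or potentiation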
An asterisk follows results filed as active; i = inactive; ? = inconclusive; nt = no result shown. An excerpt weighted towards active compounds, which were near 4.2% of everything screened.

SMILES	UPR XBP1 act	CHOP UPR activ	CHOP inhibitor	Hep lipid drop	ANO1 block	ANO1 activ
COC(=O)/C=C1\C(=O)N(c2nc3ccc(OC)cc3s2)C(=S)N1c1ccc(F)cc1	14.0	73.1*	42.8	0.9	i	nt
CCOC(=O)COc1ccc(S(=O)(=O)NCc2ccncc2)cc1	-3.6	4.4	57.8	-25.2	i	i
Cc1cccc2cc(C#N)c(NCCNS(=O)(=O)c3ccccc3)nc12	-1.1	0.7	38.1	-10.2	i	i
COc1cc(NC(=O)c2ccc(Cl)cc2Cl)ccc1-c1cc2ccccc2oc1=O	40.0*	10.8	26.4	nt	i	i
COc1ccc(N(C)C(=O)c2cn(C)c(=O)c3cc(OC)c(OC)cc23)cc1	-4.4	1.5	nt	nt	i	i
CCC(=O)Oc1ccc(C(=O)Nc2ccc3c(c2)C(=O)N(C2CCCCC2)C3=O)cc1	5.8	0.7	70.7*	31.7	i	i
O=C(C1CCC1)N1CCc2cc(S(=O)(=O)NCCN3CCN(c4ccccc4F)CC3)ccc21	3.8	5.1	74.1*	nt	i	i
CC1(CCc2ccccc2)NC(=O)NC1=O (stereo not given)	nt	nt	nt	nt	nt	i
O=C(c1ccc(Cl)c(Cl)c1)N1CCN(c2ccccn2)CC1	-5.8	2.2	nt	22.8	i	i
CN(C)c1ccc(NS(=O)(=O)c2cc(Cl)ccc2Cl)cc1	1.1	6.2	19.1	0.0	i	i
O=C(CSc1nc(=O)n2ccccc2n1)OCc1ccccc1	-1.0	-0.9	nt	nt	i	i
Cc1nc2cc(-c3ccc(Cl)cc3)nn2c(NCCN(C)C)c1C	10.2	3.3	-51.2	-0.1	i	i
COC(=O)C1C=CC(OC2OC(COC(C)=O)C(OC(C)=O)C(OC(C)=O)C2OC(C)=O)n2c(=O)n(-c3ccccc3)c(=O)n21 (stereo not given)	nt	nt	nt	nt	nt	i
CC(=O)Nc1cc2c(cc1NC(=O)Cn1nnc(-c3ccc(C)o3)n1)OCCO2	-2.5	1.8	20.6	10.5	i	i
C=C(C)COc1ccc(-c2nc(N)nc(C)c2-c2ccc(OC)cc2)c(O)c1	-2.4	4.4	92.0*	-3.4	i	i
Cc1cnc(NC(=O)c2ccc3c(c2)OCCO3)s1	-8.6	-9.2	nt	nt	nt	i
Cc1coc2c1c(C)cc1oc(=O)c(CC(=O)NCCCCCC(=O)O)c(C)c12	1.7	-0.3	nt	-9.7	i	i
O=C(NCCc1ccc(F)cc1)c1ccncc1	-6.0	2.6	nt	-0.5	i	i
O=C(COC(=O)c1cc2ccccc2o1)NCc1ccco1	-1.5	-2.6	nt	nt	nt	i
CCCN(CCC)CCCNC(=O)CC(C(=O)N1CCc2ccccc21)n1ccnc1 (stereo not given)	-1.0	0.4	13.2	nt	25*	i
CCOC(=O)c1sc(Nc2nc3cc4c(cc3s2)OCO4)cc1C	3.7	4.5	98.1*	5.7	i	i
Cc1ccc(C(=O)N/N=C2\SCC(=O)N2c2cc(C)ccc2C)cc1	1.0	-1.8	75.3*	-2.3	i	i
O=C(Nc1nc2ccc(F)cc2s1)C1CCN(S(=O)(=O)c2cc([N+](=O)[O-])ccc2Cl)CC1	-1.7	9.9	90.0*	-43.7	i	i
NC(=O)CC(NC(=O)Cc1cccc2ccccc12)c1ccc(N2CCCCCCC2)c([N+](=O)[O-])c1 (stereo not given)	-2.1	0.4	nt	nt	i	i
COc1ccc(S(=O)(=O)N2CCOC2CNC(=O)C(=O)NCCCn2ccnc2)cc1OC (stereo not given)	-3.2	2.2	1.7	-19.4	i	-14.9*
SMILES	UPR XBP1 act	CHOP UPR activ	CHOP inhibitor	Hep lipid drop	ANO1 block	ANO1 activ
O=C(Nc1nnc(Cc2c[nH]c3ccccc23)s1)c1ccc(Cl)cc1Cl	-0.4	3.0	9.8	-1.2	i	i
COC(=O)c1ccc(/C=N/n2c(C)nc3ccccc3c2=O)cc1	-2.9	-0.2	nt	16.0	i	i
COc1ccc(C(=O)/C=C/c2ccccc2)c(OC)c1	1.6	6.9	-97.5	-1.4	i	i
Cn1nc(C(=O)NC2CCCCC2)c2c1-c1ccccc1SC2	9.0	3.6	nt	-1.2	i	i
O=C(Nc1nnc(Cc2ccc(F)cc2)s1)Nc1ccccc1F	-4.5	2.2	nt	-0.5	i	i
O=c1cc(CN2CCN(Cc3ccccc3)CC2)c2ccc(O)c(O)c2o1	63.2*	3.8	nt	nt	i	i
CC1CCN(S(=O)(=O)c2csc(C(=O)Nc3ccccc3)c2)CC1	-4.7	-2.9	76.6*	-4.5	i	i
Cc1cccc(N2CCN(C(=O)C34CC5CC(CC(C5)C3)C4)CC2)c1C	-1.9	-0.6	71.8*	-2.2	i	i
Cc1c(Cl)cccc1NC(=O)[C@@H](NC(=O)c1ccccc1Cl)C(C)C	-2.5	-1.1	-8.5	-53.5	i	i
Cc1cccc(C)c1NC(=S)N1CCOCC1	0.2	-0.2	10.0	-4.8	i	i
CCOc1ccc(NC(=O)CCCc2cc(-c3ccc(OCC)cc3)on2)cc1	-3.6	-4.3	82.6*	nt	i	i
COC(=O)c1c(NC(=O)c2ccccc2F)sc(C(=O)N2CCOCC2)c1C	-6.9	-1.2	nt	16.3	i	i
Cc1cc(C)c(C)c(C(=O)CSc2nnc(-c3ccc4[nH]c(C)c(C)c4c3)o2)c1C	-1.5	-0.6	70.9*	-1.5	i	i
CC(C)OC(=O)CSc1nc2ccccc2s1	2.3	3.1	29.4	5.1	i	i
COc1ccc(/C=C2\CCc3ccccc3C2=O)cc1Cn1nc(C)cc1C	0.7	1.5	70.4*	-8.0	i	i
COc1ccc(NC(=O)COC(=O)C2CCN(S(=O)(=O)c3cccs3)CC2)cc1	-2.8	-2.3	77.6*	-2.5	i	i
CCOC(=O)Cc1csc(NC(=O)CSc2nnnn2-c2ccc(C)c(C)c2)n1	-1.6	-2.1	24.1	15.1	i	i

Screens as filed in PubChem BioAssay.
